Here are results for one compound from ChEMBL document CHEMBL2150871, “Design, synthesis and biological evaluation of new peptide-based ureas and thioureas as potential antagonists of the thrombin receptor PAR1” (Eur J Med Chem, 2012).

The target of this experiment is T1, Proteinase-activated receptor 1 (Homo sapiens) (UniProt P25116).
T1 sequence (whole entry): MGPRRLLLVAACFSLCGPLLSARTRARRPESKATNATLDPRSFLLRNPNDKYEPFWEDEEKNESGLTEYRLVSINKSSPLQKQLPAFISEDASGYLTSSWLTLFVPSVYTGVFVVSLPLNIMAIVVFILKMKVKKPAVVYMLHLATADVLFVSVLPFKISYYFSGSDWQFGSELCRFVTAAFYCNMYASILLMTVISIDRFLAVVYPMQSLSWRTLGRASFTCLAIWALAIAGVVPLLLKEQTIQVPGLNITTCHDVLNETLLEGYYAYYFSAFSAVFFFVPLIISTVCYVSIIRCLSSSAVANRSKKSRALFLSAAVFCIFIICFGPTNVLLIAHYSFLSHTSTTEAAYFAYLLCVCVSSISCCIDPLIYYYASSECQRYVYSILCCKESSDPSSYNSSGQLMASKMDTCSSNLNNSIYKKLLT
Nature of the experiment: Antagonist activity at PAR1 in human platelets assessed as inhibition of SFLLRN-induced aggregation at 10 uM after 5 mins relative to vehicle-treated control. It is filed as functional. The gist of the method: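 Human donors who had taken no platelet-altering drugs for two weeks gave venous blood into 3.2% buffered citrate. Spun at 250×g for 7 min to give PRP, then 900×g for 10 min to give PPP, which served as optical reference and diluent. Diluted PRP was preincubated 5 min at 37 °C with compound or DMSO vehicle, then challenged with SFLLRN. Maximal optical aggregation at 5 min was compared with SFLLRN/vehicle to give % inhibition.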

As usually defined, the inhibition is the change of the read-out against control, counted positive when it falls. With `NCC[C@H](NC(=O)[C@H](Cc1ccc(F)c(F)c1)NC(=O)Nc1ccc2c(CN3CCCC3)nn(Cc3c(Cl)cccc3Cl)c2c1)C(=O)NCc1ccccc1`, the inhibition was found to be 98%.
